Data published in the RNAGym collection of RNA variant scans (doi:10.1126/science.aae0568).
This sample holds only a part of the variants without activity.

B1: tRNA (parent)
chain: GUUCCGUUGGCGUAAUGGUAACGCGUCUCCCUCCUAAGGAGAAGACUGCGGGUUCGAGUCCCGUACGGAACG

Variants of: B1
Assay: yeast fitness relative to wild type (ratio to wild type); higher = fitter; tRNA-Arg(CCU), competitive growth, 37 C, YPD
Procedure, shortened: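 Gene amplicons from the start population and from each of six end populations were read by 100-nucleotide paired-end sequencing. Those end populations came from pooled Saccharomyces cerevisiae strains carrying tRNA-Arg(CCU) gene variants at the native locus, competed in YPD at 37°C for 24 hours. Fitness relative to wild type was worked out from changes in genotype frequencies. Genotypes needed ≥ 100 starting reads, and estimates < 0.5 were set to 0.5.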
Work on GUUCCAUUGGCGUAAUGGUAAUGCGUCUCCCUCCUAAGGAGAAGACUGCGGGUUCGAGUCUCGUACGGAGCG [G6A C22U C61U A70G] yielded a yeast fitness of at most 0.5. GUUCCAUUGGCGUAAUGGUAAUGCGUCUCCCUCCCAAGGAGAAGACUGCGGGUUAGAGUCCCGUAUGGAACG [G6A C22U U35C C55A C66U] gave a yeast fitness of at most 0.5. Variant GUUCCAUUGGCGUAAUGGUAACGAGUCUCCCUCCUAAGGAGACGACUGCGGCUUCGAGUCCCGUAGGGGACG [G6A C24A A43C G52C C66G A69G] has a yeast fitness of at most 0.5. For GUUCCAUUGGCGUAAUGGUAACGAGUCUCCCUCCUAAACAGAAGACUGCGGAUUCGAGUCCCGUACGGAACG [G6A C24A G38A G39C G52A], the yeast fitness was 0.625. Variant GUUCCAUUGGCGUAAUGGUAACGAGUCUCCCUCCUAAGGAGAAGACUGCGGGCUCGCGUCCCGUUCGGAACG [G6A C24A U53C A57C A65U] has a yeast fitness of at most 0.5. In the case of GUUCCAUUGGCGUAAUGGUAACGGGUCUCCCUCCUAAGGAGAAGACUGCGGGUUCGAGUCCCGUACGGAACG [G6A C24G], the yeast fitness is reported as 0.625. With GUUCCAUUGGCGUAAUGGUAACGGGUCUCCGUCCUAAGGAGAAGACUGCGGGUUCGAGUCCCGUACGGAACG [G6A C24G C31G] the yeast fitness was 0.527. In the case of GUUCCAUUGGCGUAAUGGUAACGGGUCUCCCUCGUAAGGAGAAGACUGCGGGUUCGAGUCCCGUACGGAACG [G6A C24G C34G], the yeast fitness is reported as at most 0.5. Variant GUUCCAUUGGCGUAAUGGUAACGGGUCUCCCUCCUAAGGAGAAGACUGCAGGUUCGAGUCCCGUACGGAACG [G6A C24G G50A] has a yeast fitness of at most 0.5. In the case of GUUCCAUUGGCGUAAUGGUAACGGGUCUCCCUCCAAAGGAGAAGACUCCGGGUUCGAGUCCCGUACGGAACG [G6A C24G U35A G48C], the yeast fitness is reported as 0.54. Work on GUUCCAUUGGCGUAAUGGUAACGGGUCUCCCUCCAAAGGAGAAGACUCCGGGUUCGAGUCCCGUACGGGACG [G6A C24G U35A G48C A69G] yielded a yeast fitness of 0.574. With GUUCCAUUGGCGUAAUGGUAACGUGUCUCCCUCCUAAGGAGUAGACUGCGGGGUCGAGUCCCGUACGCAACG [G6A C24U A42U U53G G68C] the yeast fitness was at most 0.5. For GUUCCAUUGGCGUAAUGGUAACGUGUCUCCCUCCUAAGGAGAAGCCUGCGGGUUCGAGUCGCGUACGGAACG [G6A C24U A45C C61G], the yeast fitness was at most 0.5. With GUUCCAUUGGCGUAAUGGUAACGUGUCUCCCUCCUAAGGAGAAGACUGCGGGUUCGCGUCCCGUACGUCACG [G6A C24U A57C G68U A69C] the yeast fitness was at most 0.5. Work on GUUCCAUUGGCGUAAUGGUAACGUGUCUCCCUCCUAAGGAGAAGACUGCGGGUUCGAGUCCCGUUCGGAACG [G6A C24U A65U] yielded a yeast fitness of at most 0.5. GUUCCAUUGGCGUAAUGGUAACGUGUCUGCCUCCUAAGGAGAAGACUGCGGGUUCGAGUCCCGUAUGGAACG [G6A C24U C29G C66U] gave a yeast fitness of at most 0.5. For GUUCCAUUGGCGUAAUGGUAACGUGUCUCCCUCCUAAGGAGAAGACUGCGGGUUGGAGUCCCGUACGGAUCG [G6A C24U C55G A70U], the yeast fitness was 0.624. Variant GUUCCAUUGGCGUAAUGGUAACGUGUCUCCCUCCUAAGGAGAAGACUGCGGGUUCGAGUCACGUACGGAACG [G6A C24U C61A] has a yeast fitness of at most 0.5. GUUCCAUUGGCGUAAUGGUAACGUGUCUCCCUCCUAAGGAGAAGACUGCGGGUUCGAGUCGCGUAUGGAACG [G6A C24U C61G C66U] gave a yeast fitness of 0.724. For GUUCCAUUGGCGUAAUGGUAACGUGUCUCCCUCCUAAGGAGAAGACUGCGGGUUCGAGUCGCGUAUGGUACG [G6A C24U C61G C66U A69U], the yeast fitness was 0.568. For GUUCCAUUGGCGUAAUGGUAACGUGUCUCCCUCCUAAGGAGAAGACUGCGGGUUCGAGUCGCGUAUGGAGCG [G6A C24U C61G C66U A70G], the yeast fitness was at most 0.5. Work on GUUCCAUUGGCGUAAUGGUAACGUGUCUCCCUCCUAAAGAGAAGACUGCGGGUUCGAGUCGCGUAUGGUACG [G6A C24U G38A C61G C66U A69U] yielded a yeast fitness of at most 0.5. GUUCCAUUGGCGUAAUGGUAACGUGUCUCCCUCCUAAGGAGAAGACUCCGGGUUCGAGUCCCGUACGGAACG [G6A C24U G48C] gave a yeast fitness of 0.618. Work on GUUCCAUUGGCGUAAUGGUAACGUGUCUCCCUCCUAAGGAGAAGACUGCGGGUUCGAGUCCCAUACGGAACG [G6A C24U G63A] yielded a yeast fitness of 0.674. With GUUCCAUUGGCGUAAUGGUAACGUGUCUCCCUCCUAAGGAGAAGACCGCGGGUUCGAGUCCCGUACGGAACG [G6A C24U U47C] the yeast fitness was 0.751. GUUCCAUUGGCGUAAUGGUAACGCGUAUCCCUCCUAAGGAGAAGACUGCGGGUUCGAGUCCCGUACGGAACG [G6A C27A] showed a yeast fitness of 0.707. Variant GUUCCAUUGGCGUAAUGGUAACGCGUAUCCCUCCUGAGGAGAAGACUGCGGGUUCGAGUCCCGUACGGAACG [G6A C27A A36G] has a yeast fitness of at most 0.5. In the case of GUUCCAUUGGCGUAAUGGUAACGCGUAUCCCUCCUAAGGAGAAGACUGCGGGUUCGAGUCCCGUGCGGACCG [G6A C27A A65G A70C], the yeast fitness is reported as at most 0.5. Variant GUUCCAUUGGCGUAAUGGUAACGCGUAUCUCUCCUAAGGACAUGACUGAGGGUUCGAGUCCCUUACGGAACG [G6A C27A C30U G41C A43U C49A G63U] has a yeast fitness of 0.54. GUUCCAUUGGCGUAAUGGUAACGCGUAUCCCUCCUAAGGAGAAGACUGCGGGUUCGAGUACCGAACGGAACG [G6A C27A C60A U64A] showed a yeast fitness of at most 0.5. For GUUCCAUUGGCGUAAUGGUAACGCGUAUCCCUCCUAAGGAGAAGACUGCAGGUUCGAGUCCCGUACGGUACG [G6A C27A G50A A69U], the yeast fitness was 0.542. GUUCCAUUGGCGUAAUGGUAACGCGUGUCCCUCCUCAGGAGCAGACUGCGGGUUCGAGUCCCGUACGGCACG [G6A C27G A36C A42C A69C] showed a yeast fitness of at most 0.5. Work on GUUCCAUUGGCGUAAUGGUAACGCGUGUCCCUCCUUAGGAGAAGAUUGCGGGUUCGAGUCCCGUACAGAACG [G6A C27G A36U C46U G67A] yielded a yeast fitness of at most 0.5. With GUUCCAUUGGCGUAAUGGUAACGCGUGUCCCUCCUAAGGCGAAGACUGCGGGUUCGAGUCCCGUACGGAACG [G6A C27G A40C] the yeast fitness was 0.545. Variant GUUCCAUUGGCGUAAUGGUAACGCGUGUCCCUCCUAAGGAGCAGACUGCGGGUUCGAGUCCCGUACGGAACG [G6A C27G A42C] has a yeast fitness of at most 0.5. Work on GUUCCAUUGGCGUAAUGGUAACGCGUGUCCCUCCUAAGGAGAAGACUGCGGGUUCGAGUCCCGUCCGGAACG [G6A C27G A65C] yielded a yeast fitness of 0.562. For GUUCCAUUGGCGUAAUGGUAACGCGUGUCCCUCCUAAGGAGAAGAUUGCGGGUUCGAGUACCGUAGGCAACG [G6A C27G C46U C60A C66G G68C], the yeast fitness was at most 0.5.
